Results of several laboratories.
Compare with care: the assays were run in different laboratories. pEC50, pIC50: −log10 of the molar value. ≈ marks a conversion by molar mass, not a printed value.

Cc1ccc2nc(-c3ccccc3)c(CNc3ccc(F)cc3)n2c1 — pIC50 (Leishmania infantum; parasite growth; intracellular, amastigote): < 4.19
COc1ccc(/C=C/c2coc3ccc(OC)cc3c2=O)cc1 — CC50 (HSC-2; cell growth or viability, MTT; 7 h): 20 µM
COc1cc(OC)cc(-c2c(-c3ccccn3)nc3n2CCC3)c1 — pEC50 (Leishmania infantum; parasite growth; 5 days, intracellular, amastigote): 5.90
O=C(O)CN1C(=O)/C(=C/c2ccc(-c3ccc(N(c4ccccc4)c4ccccc4)cc3)c3ccccc23)SC1=S — MIC (Streptococcus mutans; microbial growth, broth dilution; ATCC25175): 1000 µg/mL (≈ 1750 µM)
c1ccc(-c2nc3n(c2-c2ccncc2)CCC3)nc1 — pIC50 (Leishmania infantum; parasite growth; intracellular, amastigote): < 4.19
O=C1NC(=S)N/C1=C\c1ccc(-c2ccc(N(c3ccccc3)c3ccccc3)cc2)c2ccccc12 — MBC (Streptococcus mutans; microbial killing, broth dilution; ATCC25175): > 1000 µg/mL
COc1ccc(NC(=O)c2c(Nc3ccccc3)sc(C(=O)NN=Cc3ccc(C)cc3)c2NC(C)=O)cc1 — viability (HCT-116; cell growth or viability, SRB; 0.1 µM, 48 h): 80.5%
COc1ccc2occ(/C=C/c3ccc(O)cc3)c(=O)c2c1 — CC50 (HSC-2; cell growth or viability, MTT; 7 h): 5.5 µM
CN(C)C(=O)c1ccc(-c2c(-c3ccccn3)nc3n2CCC3)cc1 — pEC50 (Leishmania infantum; parasite growth; 5 days, intracellular, amastigote): 4.40
O=C1NC(=S)N/C1=C\c1ccc(-c2ccc(N(c3ccccc3)c3ccccc3)cc2)cc1 — MBC (Streptococcus mutans; microbial killing, broth dilution; ATCC25175): > 1000 µg/mL
CS(=O)(=O)c1ccc2nc(-c3ccccn3)c(Nc3ccc(F)cc3)n2c1 — pIC50 (Leishmania infantum; parasite growth; intracellular, amastigote): 4.49
COc1ccc(NC(=O)c2c(Nc3ccccc3)sc(C#N)c2NC(=O)CNc2ccc([N+](=O)[O-])cc2)cc1 — viability (HCT-116; cell growth or viability, SRB; 10 nM, 48 h): 92.4%
N#Cc1ccc(-c2c(-c3ccccn3)nc3n2CCC3)cc1 — pEC50 (Leishmania infantum; parasite growth; 5 days, intracellular, amastigote): 4.50
O=C1NC(=S)S/C1=C\c1ccc(-c2ccc(N(c3ccccc3)c3ccccc3)cc2)c2ccccc12 — MBC (Streptococcus pyogenes; microbial killing, broth dilution; ATCC19615): > 1000 µg/mL
COc1ccc2occ(/C=C/c3cc(OC)c(OC)c(OC)c3)c(=O)c2c1 — CC50 (HSC-2; cell growth or viability, MTT; 21 h): 5.1 µM
COc1ccc(NC(=O)c2c(Nc3ccccc3)sc(C#N)c2NC(=O)CNc2ccc(Br)cc2)cc1 — viability (HCT-116; cell growth or viability, SRB; 1 nM, 48 h): 101%
O=C(O)CN1C(=O)/C(=C/c2c3ccccc3c(-c3ccc(N(c4ccccc4)c4ccccc4)cc3)c3ccccc23)NC1=S — MBC (Streptococcus mutans; microbial killing, broth dilution; ATCC25175): > 1000 µg/mL
COc1ccc(NC(=O)c2c(Nc3ccccc3)sc(C#N)c2NC(=O)CNc2ccc(Cl)cc2)cc1 — viability (HCT-116; cell growth or viability, SRB; 1 µM, 48 h): 60.1%
CCCN(c1ccc(F)cc1)c1c(-c2ccccn2)nc2ccccn12 — pEC50 (Leishmania infantum; parasite growth; 5 days, intracellular, amastigote): 5.80
COc1ccc(NC(=O)c2c(Nc3ccccc3)sc(C(=O)NN=Cc3ccc(OC)c(O)c3)c2NC(C)=O)cc1 — viability (HCT-116; cell growth or viability, SRB; 10 µM, 48 h): 35.6%
O=C(O)CN1C(=O)/C(=C/c2ccc(-c3ccc(N(c4ccccc4)c4ccccc4)cc3)cc2)NC1=S — MIC (Streptococcus mutans; microbial growth, broth dilution; ATCC25175): 62.5 µg/mL (≈ 124 µM)
NC(=O)N1c2ccccc2C=Cc2ccccc21 — ED50 (MES seizures; rat; intraperitoneal): 6.5 mg/kg
COc1ccc(NC(=O)c2c(Nc3ccccc3)sc(C#N)c2NC(=O)CNc2ccc(OC)c(OC)c2)cc1 — viability (HCT-116; cell growth or viability, SRB; 1 µM, 48 h): 65.2%
O=C(O)CN1C(=O)/C(=C/c2c3ccccc3c(-c3ccc(N(c4ccccc4)c4ccccc4)cc3)c3ccccc23)SC1=S — MIC (Streptococcus mutans; microbial growth, broth dilution; ATCC25175): > 1000 µg/mL
COc1ccc(NC(=O)c2c(Nc3ccccc3)sc(C(=O)NN=Cc3ccc(Cl)cc3)c2NC(C)=O)cc1 — viability (HCT-116; cell growth or viability, SRB; 1 nM, 48 h): 101%
O=C(O)CN1C(=O)/C(=C/c2ccc(-c3ccc(N(c4ccccc4)c4ccccc4)cc3)cc2)SC1=S — MIC (Streptococcus mutans; microbial growth, broth dilution; ATCC25175): 1000 µg/mL (≈ 1910 µM)
Fc1ccc(Nc2c(-c3ccc(F)cn3)nc3ccccn23)cc1 — pEC50 (Leishmania infantum; parasite growth; 5 days, intracellular, amastigote): 4.90
COc1ccc(NC(=O)c2c(Nc3ccccc3)sc(C(=O)NN=Cc3ccc(Br)cc3)c2NC(C)=O)cc1 — viability (HCT-116; cell growth or viability, SRB; 1 µM, 48 h): 72.8%
